Measurements collected from several papers.
Protocols differ between the studies behind these lines.
Target: Bone morphogenetic protein receptor type-2 (BMPR2, Homo sapiens, UniProt Q13873)
One construct used (Q13873 27-1038): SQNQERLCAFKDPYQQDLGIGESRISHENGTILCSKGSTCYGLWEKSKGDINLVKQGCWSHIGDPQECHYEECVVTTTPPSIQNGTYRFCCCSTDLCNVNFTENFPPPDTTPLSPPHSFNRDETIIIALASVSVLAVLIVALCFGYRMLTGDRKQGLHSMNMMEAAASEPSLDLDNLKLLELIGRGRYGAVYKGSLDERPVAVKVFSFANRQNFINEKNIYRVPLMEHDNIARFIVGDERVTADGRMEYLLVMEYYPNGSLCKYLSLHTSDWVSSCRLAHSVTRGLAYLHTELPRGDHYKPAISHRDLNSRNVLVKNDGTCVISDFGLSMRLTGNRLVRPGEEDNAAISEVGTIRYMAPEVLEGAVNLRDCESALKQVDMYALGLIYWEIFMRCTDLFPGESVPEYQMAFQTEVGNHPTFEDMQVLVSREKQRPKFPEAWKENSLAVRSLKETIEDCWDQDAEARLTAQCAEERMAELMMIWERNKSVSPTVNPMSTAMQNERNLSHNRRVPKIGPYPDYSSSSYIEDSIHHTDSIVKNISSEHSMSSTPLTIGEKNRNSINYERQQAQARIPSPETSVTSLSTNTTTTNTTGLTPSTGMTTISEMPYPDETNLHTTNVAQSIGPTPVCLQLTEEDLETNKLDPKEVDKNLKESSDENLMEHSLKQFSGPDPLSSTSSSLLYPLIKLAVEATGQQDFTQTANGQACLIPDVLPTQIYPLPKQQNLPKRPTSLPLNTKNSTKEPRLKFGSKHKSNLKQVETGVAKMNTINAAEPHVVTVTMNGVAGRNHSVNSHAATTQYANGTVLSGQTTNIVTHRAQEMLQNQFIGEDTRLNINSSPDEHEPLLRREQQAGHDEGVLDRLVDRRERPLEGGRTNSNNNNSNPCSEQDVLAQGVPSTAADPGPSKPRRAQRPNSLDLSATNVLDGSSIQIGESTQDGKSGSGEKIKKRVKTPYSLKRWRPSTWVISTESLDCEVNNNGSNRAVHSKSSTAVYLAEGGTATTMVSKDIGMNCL

| SMILES | observed | mode | technique | concentration | quantity | value |
| --- | --- | --- | --- | --- | --- | --- |
| O=C(Nc1cnn(-c2csc(C(=O)NC3COC3)c2)c1)Nc1c(F)cccc1Cl | enzyme activity | inhibitor | – | 5 µM | remaining activity | 77.2% |
| CC(C)(O)[C@H]1CC[C@H](Nc2ccc3ncc(-c4cccc(C(F)(F)F)c4)n3n2)CC1 | enzyme activity | inhibitor | – | 1 µM | remaining activity | 37.3% |
| CN1CC(Oc2cnc(C#N)cc2-c2ccn3nc(NC(=O)C4CC4)cc3c2)C1 | enzyme activity | inhibitor | – | 1 µM | inhibition | 1% |
| Cn1cncc1C1=CN(c2ncnc3[nH]cnc23)CCS1 | enzyme activity | inhibitor | radiometric | 2 µM | inhibition | 74% |
| CS(=O)(=O)NCC[C@H](NC(=O)c1cncc2c1cnn2-c1ccc(F)cc1)c1ccnc(S(C)(=O)=O)c1 | cell-free assay | – | competition with immobilised ligand | 1 µM | remaining binding | 100% |
| Cn1c2c(c3ccc(Cl)c(Cl)c31)C(C#N)C1(CCOCC1)NC2=O (stereo not drawn) | thermal stability | – | DSF | 10 µM | ΔTm | 0.9 °C |
| O=C(CSc1nc2nccnc2c(=O)n1CCc1ccccc1)Nc1nccs1 | enzyme activity | inhibitor | – | 10 µM | inhibition | 17% |
| O=C(Nc1cnn(-c2csc(C(=O)NC3COC3)c2)c1)Nc1ccccc1Cl | enzyme activity | inhibitor | – | 5 µM | remaining activity | 110% |
| Cn1c2c(c3ccccc31)C(C#N)C(C)(C)NC2=O (stereo not drawn) | thermal stability | – | DSF | 10 µM | ΔTm | 0.2 °C |
| Cc1nccc(COC(=O)N2C[C@@H]3[C@@H](CNC(=O)c4ccc5[nH]nnc5c4)[C@@H]3C2)n1 | cell-free assay | – | competition with immobilised ligand | 1 µM | remaining binding | 81% |
| Cn1c2c(Cl)c(Cl)ccc2c2cn[nH]c(=O)c21 | thermal stability | – | DSF | 10 µM | ΔTm | 2.9 °C |
| C[C@@]1(Cc2ccc(C#N)cc2)C(=O)N(c2cc(Cl)cc(Cl)c2)c2ncc(C(=O)NC3(c4nc(C5CCC5)no4)CC3)n21 | cell-free assay | – | competition with immobilised ligand | 1 µM | remaining binding | 100% |
